ChEMBL document CHEMBL4425094, “Novel Benzo[a]quinolizidine Analogs Induce Cancer Cell Death through Paraptosis and Apoptosis” (J Med Chem, 2016)
Activity calls are given as the source filed them. No cut-off for these calls is given here.

How the values were obtained:
MDA-MB-231 = assay: Cytotoxicity against human MDA-MB-231 cells assessed as cell growth inhibition after 24 hrs by MTT assay; assay type: functional, cell-based; conditions: MDA-MB-231, 24 h
Summary of the method: (§1)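 Cells seeded 24 h in RPMI 1640 + 10% FBS. RWPE-1 was kept in K-SFM with bovine pituitary extract and EGF. Cells then exposed to compounds for 24 h at 37 °C, 5% CO2, with DMSO vehicle and docetaxel as positive control. MTT added for 4 h, absorbance read at 570 nm. Triplicate runs, IC50 reported as mean of three experiments.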

HeLa = assay: Cytotoxicity against human HeLa cells assessed as cell growth inhibition after 24 hrs by MTT assay; assay type: functional, cell-based; summary of the method: as §1
K562 = assay: Cytotoxicity against human K562 cells assessed as cell growth inhibition after 24 hrs by MTT assay; assay type: functional, cell-based; conditions: K562, 24 h; summary of the method: as §1
PC-3 [1] = assay: Cytotoxicity against human PC3 cells assessed as cell growth inhibition after 24 hrs by MTT assay; assay type: functional, cell-based; conditions: PC-3, 24 h; summary of the method: as §1
DU-145 = assay: Cytotoxicity against human DU145 cells assessed as cell growth inhibition after 24 hrs by MTT assay; assay type: functional, cell-based; conditions: DU-145, 24 h; summary of the method: as §1
MCF7 = assay: Cytotoxicity against human MCF7 cells assessed as cell growth inhibition after 24 hrs by MTT assay; assay type: functional, cell-based; conditions: MCF7, 24 h; summary of the method: as §1
RWPE-1 = assay: Cytotoxicity against human RWPE1 cells assessed as cell growth inhibition after 24 hrs by MTT assay; assay type: cell-based; conditions: RWPE-1, 24 h; summary of the method: as §1
PC-3 [2] = assay: Induction of morphological changes in human PC3 cells assessed as formation of massive cytoplasmic vacuoles at 1 uM after 12 hrs by confocal microscopic analysis; assay type: functional, cell-based

| Compound | IC50 (MDA-MB-231) | IC50 (HeLa) | IC50 (K562) | IC50 (PC-3 [1]) | IC50 (DU-145) | IC50 (MCF7) | IC50 (RWPE-1) | Activity (PC-3 [2]) |
| --- | --- | --- | --- | --- | --- | --- | --- | --- |
| C[C@@H]1C[C@@](C)(O)C[C@H]2c3cc(OCc4cc(C(F)(F)F)cc(C(F)(F)F)c4)c(OCc4cc(C(F)(F)F)cc(C(F)(F)F)c4)cc3CCN12 | 530 nM | 1210 nM | 1840 nM | 610 nM | 2240 nM | 810 nM | 2570 nM | Active |
| C[C@@H]1C[C@H](O)C[C@H]2c3cc(OCc4cc(C(F)(F)F)cc(C(F)(F)F)c4)c(OCc4cc(C(F)(F)F)cc(C(F)(F)F)c4)cc3CCN12 | 560 nM | 2840 nM | 1150 nM | 680 nM | 1870 nM | 1870 nM | 2320 nM | Active |
| C[C@@H]1C[C@@H](O)C[C@H]2c3cc(OCc4cc(C(F)(F)F)cc(C(F)(F)F)c4)c(OCc4cc(C(F)(F)F)cc(C(F)(F)F)c4)cc3CCN12 | 510 nM | 2010 nM | 1350 nM | 450 nM | 1740 nM | 520 nM | 1150 nM | Active |
| C[C@@H]1C[C@@H](O)C[C@H]2c3cc(OCc4cccc(F)c4)c(OCc4cccc(F)c4)cc3CCN12 | 580 nM | 1730 nM | 1420 nM | 820 nM | 3850 nM | 490 nM | 1490 nM | Active |
| C[C@@H]1C[C@@H](O)C[C@H]2c3cc(OCc4ccc(Br)cc4)c(OCc4ccc(Br)cc4)cc3CCN12 | 880 nM | 1160 nM | 1220 nM | 1240 nM | 2580 nM | 1290 nM | – | Active |
| COc1ccc([C@@H]2C[C@@H](O)C[C@H]3c4cc(OCc5cc(C)cc(C)c5)c(OCc5cc(C)cc(C)c5)cc4CCN23)cc1OC | 970 nM | 3050 nM | 3950 nM | 1150 nM | 4530 nM | 1320 nM | 3040 nM | Active |
| Cc1cc(C)cc(COc2cc3c(cc2OCc2cc(C)cc(C)c2)[C@@H]2C[C@](C)(O)C[C@@H](C)N2CC3)c1 | 2350 nM | 1250 nM | 1460 nM | 890 nM | 1950 nM | 500 nM | 4770 nM | Active |
| Cc1cc(C)cc(COc2cc3c(cc2OCc2cc(C)cc(C)c2)[C@@H]2C[C@@H](O)C[C@@H](C)N2CC3)c1 (racemic) | 1330 nM | 3240 nM | 2350 nM | 720 nM | 1510 nM | 650 nM | 1350 nM | Active |
| O=C1C=CN2CCc3cc(OCc4ccccc4)c(OCc4ccccc4)cc3C2C1 (stereo unspecified) | > 20000 nM | > 20000 nM | > 20000 nM | > 20000 nM | > 20000 nM | > 20000 nM | > 20000 nM | – |
| O=C1C[C@@H](c2ccc([N+](=O)[O-])cc2)N2CCc3cc(OCc4ccccc4)c(OCc4ccccc4)cc3[C@@H]2C1 | > 20000 nM | > 20000 nM | > 20000 nM | > 20000 nM | > 20000 nM | > 20000 nM | > 20000 nM | – |
| O[C@@H]1C[C@@H](c2ccccc2)N2CCc3cc(OCc4ccccc4)ccc3[C@@H]2C1 | > 20000 nM | > 20000 nM | > 20000 nM | > 20000 nM | > 20000 nM | > 20000 nM | > 20000 nM | – |
| CCCCCCOc1cc2c(cc1OCCCCCC)[C@@H]1C[C@H](O)C[C@@H](C)N1CC2 | > 20000 nM | > 20000 nM | > 20000 nM | > 20000 nM | > 20000 nM | > 20000 nM | > 20000 nM | – |
| C[C@@H]1C[C@@H](O)C[C@H]2c3cc4c(cc3CCN12)OCO4 | > 20000 nM | > 20000 nM | > 20000 nM | > 20000 nM | > 20000 nM | > 20000 nM | > 20000 nM | – |
| CC[C@@H]1C[C@@H](O)C[C@H]2c3cc(OCc4ccccc4)c(OCc4ccccc4)cc3CCN12 | 2880 nM | 2430 nM | 1410 nM | 2150 nM | 1680 nM | 2790 nM | 2200 nM | – |
| Oc1cc2c(cc1O)[C@@H]1C[C@H](O)C[C@@H](c3ccccc3)N1CC2 | > 20000 nM | > 20000 nM | > 20000 nM | > 20000 nM | > 20000 nM | > 20000 nM | > 20000 nM | – |
| CCC[C@@H]1CC(=O)C[C@H]2c3cc(OCc4ccccc4)c(OCc4ccccc4)cc3CCN12 (relative stereo) | > 20000 nM | > 20000 nM | > 20000 nM | > 20000 nM | > 20000 nM | > 20000 nM | > 20000 nM | – |
| C[C@@H]1C[C@H](O)C[C@H]2c3cc(OCc4cccc(F)c4)c(OCc4cccc(F)c4)cc3CCN12 | 1230 nM | 1310 nM | 1080 nM | 1360 nM | 3050 nM | 620 nM | 4450 nM | – |
| COc1cc2c(cc1OC)[C@@H]1CC(=O)C[C@@H](c3ccccc3)N1CC2 (relative stereo) | > 20000 nM | > 20000 nM | > 20000 nM | > 20000 nM | > 20000 nM | > 20000 nM | > 20000 nM | – |
| C[C@@H]1C[C@@](C)(O)C[C@H]2c3cc(OCc4cccc(F)c4)c(OCc4cccc(F)c4)cc3CCN12 | 590 nM | 960 nM | 1010 nM | 410 nM | 2140 nM | 470 nM | 1860 nM | Active |
| O[C@@H]1C[C@@H](c2ccccc2)N2CCc3cc4c(cc3[C@@H]2C1)OCO4 | > 20000 nM | > 20000 nM | > 20000 nM | > 20000 nM | > 20000 nM | > 20000 nM | > 20000 nM | – |
| O[C@@H]1C[C@@H](c2ccccc2)N2CCc3ccc(OCc4ccccc4)cc3[C@@H]2C1 | > 20000 nM | > 20000 nM | > 20000 nM | > 20000 nM | > 20000 nM | > 20000 nM | > 20000 nM | – |
| O=C1C[C@@H](c2ccccc2)N2CCc3ccccc3[C@@H]2C1 (relative stereo) | > 20000 nM | > 20000 nM | > 20000 nM | > 20000 nM | > 20000 nM | > 20000 nM | > 20000 nM | – |
| C[C@@H]1CC(=O)C[C@H]2c3cc(OCc4cc(F)cc(F)c4)c(OCc4cc(F)cc(F)c4)cc3CCN12 (relative stereo) | > 20000 nM | > 20000 nM | > 20000 nM | > 20000 nM | > 20000 nM | > 20000 nM | > 20000 nM | – |
| CC[C@@H]1C[C@H](O)C/C=C(/C)[C@H]2c3cc(OCc4ccccc4)c(OCc4ccccc4)cc3CCN12 | > 20000 nM | > 20000 nM | > 20000 nM | > 20000 nM | > 20000 nM | > 20000 nM | > 20000 nM | – |
